T cruzi repl: T. cruzi replication inhibition; T. cruzi beta-gal in NIH3T3, luminescence, 90 h; inhibition, % (test concentration not listed); 300,000 compounds, 1.4% hits;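 active means mean inhibition across valid replicates above about 55%, limit read from the data; inconclusive means mean below that limit but half or more replicates reach it; inactive means mean below it, under half of replicates reach it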;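 further: signal also drops with host cell toxicity which is not excluded here; higher percent means less beta-gal luminescence so fewer parasites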
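compound dosing = single 50 nL compound addition per well in DMSO | material = NIH/3T3 host cells with β-galactosidase reporter T. cruzi | input = 5,000 host fibroblasts per well | timing = ≥90 h infection period, 3 h prior cell attachment | read-out basis = percent inhibition of parasite-derived β-gal signal | detection = GalScreen β-gal luminescence, detergent lysis, 60 min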
Beta cell apopt: blocks beta cell apoptosis. INS-1E cytokine-induced death, ATP luminescence, 48 h; percent of positive-control rescue, neutral wells zero. AID 435005. 300,000 compounds, 0.8% hits. protection from apoptosis, % (no concentration beside the values);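 active means Every replicate reaches about 75%, or at least half do and their mean reaches it too, limit read from the data; inconclusive means At least half of replicates reach the limit but their mean does not; inactive means Under half of replicates reach the limit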;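 further: higher means more ATP so stronger rescue from cytokine killing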
CSC inhib: blocks cancer stem cells; cancer stem cell-like cells viability, luminescence; inhibition, % at 7.5 µM; 300,000 compounds, 1.1% hits; AID 2717; in the data active means inhibition above about 75%; inconclusive means no clear call, values can overlap the other calls; tested in HMLE shEcad cells
SKKanGAS inh: SKKanGAS growth inhibition; inhibition, % at 7.5 µM; 300,000 compounds, 1.3% hits; S. pyogenes SKKanGAS, kanamycin growth, BacTiter-Glo, 6 h; AID 1662;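 active means mean replicate score, as percent of positive control median, at least 50; inconclusive means mean below 50 but one replicate at or above 50; inactive means mean and every replicate below 50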;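 further: strain carries kanamycin resistance gene driven by streptokinase promoter and grows in 40 µg/ml kanamycin; loss of luminescence reflects streptokinase promoter inhibition or plain growth inhibition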
Calb FLC: C. albicans growth modulation with fluconazole; C. albicans CaCi-2 + fluconazole, Alamar Blue growth, 48 h; 300,000 compounds, 0.57% hits; growth inhibition, % (concentration not given with the values);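 active means growth inhibition above about 58% in most replicates, limit read from the data, passing the limit was not always enough; inconclusive means exactly half the replicates above a set limit; inactive means most replicates below a set limit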;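 further: all wells also contain fluconazole at 8 µg/ml as a sub-toxic cotreatment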
Mdm2 MdmX PPI: disrupts the human Mdm2-MdmX interaction. O15151+Q00987. SaOS-2 split-luciferase Mdm2/MdmX complementation, luminescence. inhibition, % at 8 µM. 330,000 compounds, 3% hits. AID 485346;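 active means inhibition of at least 50% at 8 µM in the primary screen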
Target sequence (O15151 whole entry, looked up): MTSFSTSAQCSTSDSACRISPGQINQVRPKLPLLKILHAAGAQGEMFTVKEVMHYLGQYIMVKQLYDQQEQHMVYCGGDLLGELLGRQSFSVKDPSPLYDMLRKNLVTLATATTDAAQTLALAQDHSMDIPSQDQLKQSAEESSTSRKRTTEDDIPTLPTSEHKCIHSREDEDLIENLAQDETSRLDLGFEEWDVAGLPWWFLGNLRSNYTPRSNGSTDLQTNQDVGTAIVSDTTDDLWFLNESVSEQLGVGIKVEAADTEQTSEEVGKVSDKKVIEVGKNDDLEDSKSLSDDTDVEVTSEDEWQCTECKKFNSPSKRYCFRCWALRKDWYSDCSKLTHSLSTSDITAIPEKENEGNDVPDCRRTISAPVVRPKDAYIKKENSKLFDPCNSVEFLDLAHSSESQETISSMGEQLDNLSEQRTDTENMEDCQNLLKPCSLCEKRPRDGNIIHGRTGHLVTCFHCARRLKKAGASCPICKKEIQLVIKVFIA
Target sequence (Q00987 whole entry, looked up): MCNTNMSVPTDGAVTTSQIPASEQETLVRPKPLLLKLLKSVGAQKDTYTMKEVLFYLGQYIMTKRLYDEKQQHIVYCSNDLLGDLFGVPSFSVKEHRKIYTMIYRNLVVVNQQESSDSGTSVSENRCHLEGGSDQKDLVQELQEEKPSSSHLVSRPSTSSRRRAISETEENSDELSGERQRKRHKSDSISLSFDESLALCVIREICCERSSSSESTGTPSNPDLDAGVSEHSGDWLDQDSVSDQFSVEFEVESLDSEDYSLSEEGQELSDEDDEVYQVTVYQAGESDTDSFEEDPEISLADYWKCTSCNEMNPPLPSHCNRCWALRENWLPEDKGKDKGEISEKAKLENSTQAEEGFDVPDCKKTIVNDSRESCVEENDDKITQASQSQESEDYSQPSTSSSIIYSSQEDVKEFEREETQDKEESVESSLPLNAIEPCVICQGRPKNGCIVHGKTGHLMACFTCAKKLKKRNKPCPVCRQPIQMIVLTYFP
Mdm2 MdmX conf: human Mdm2/MdmX binding inhibition, confirmed. shares compounds with Mdm2 MdmX PPI. luminescent assay. AID 489028. inhibition, % at 8 µM. 10,000 compounds, 55% hits; in the data active means inhibition above about 40%
FLuc counter: counter-screen for Mdm2/MdmX inhibitors: full-length luciferase. shares compounds with Mdm2 MdmX PPI. SaOS-2 full-length luciferase counterscreen, luminescence. inhibition, % at 8 µM. 6,200 compounds, 77% hits;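 active means mean inhibition at 8 µM reaching about 37%, which flags the compound as non-specific, limit read from the data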;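 further: p53-null SaOS-2 cells with luciferase driven by a doxycycline-inducible promoter; compound on cells about two nights before reading with doxycycline added after day one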
Numbers stand for hits; i = inactive; ? = inconclusive; nt = not tested or not shown. A selection: hits, their analogues and other compounds. The true share with any hit is near 5.7%.

SMILES	T cruzi repl	Beta cell apopt	CSC inhib	SKKanGAS inh	Calb FLC	Mdm2 MdmX PPI	Mdm2 MdmX conf	FLuc counter
N#Cc1cc2c(nc1SCC(=O)N1CCOCC1)CCCCC2	i	nt	nt	i	i	81	86	115
CCOC(=O)c1c(-c2ccccc2)oc2cc(CN(C)C)c(O)c(CN(C)C)c12	i	i	93.8	i	i	54.0	62.3	48.1
COC(=O)CC1C(=O)NCCN1C(=S)Nc1ccccc1Cl (stereo not given)	i	i	i	i	i	i	nt	nt
C=CC[C@H](CC(=O)N(CCO)Cc1ccccc1)C(=O)NC[C@H](OC(=O)[C@@H](CC=C)Cc1ccc(F)cc1)c1ccccc1	nt	i	i	nt	nt	71	i	nt
O=C1CC(c2ccco2)CC2=C1C1c3ccccc3C(=O)N1c1ccccc1N2 (stereo not given)	i	i	i	i	i	68	i	nt
COc1ccc(/C=C2/Sc3ccc(C(=O)NCCCN4CCOCC4)cc3NC2=O)cc1OC	i	nt	i	i	i	75.8	i	nt
CC1CN(S(=O)(=O)c2ccc(C(=O)Nc3nc(-c4cc5ccccc5o4)cs3)cc2)CC(C)O1 (stereo not given)	i	i	i	i	i	76.1	i	nt
COc1ccc(S(=O)(=O)N2CCCCC2)cc1NC(=O)CSc1nnc(C2CC2)n1C	nt	i	i	nt	nt	i	nt	nt
CCCC[C@@H](CNC)NC[C@H](NCCCCC1CCCCC1)C(C)C	i	nt	i	i	i	98.5	43.1	64.5
Cc1ccc(C)c(SCC(=O)Nc2cccc(S(=O)(=O)NC3=NCCCCC3)c2)c1	i	i	i	i	i	i	nt	nt
CCC(CO)Oc1cc(NCc2ccc(O)cc2)c2ncn(C(C)C)c2c1 (stereo not given)	nt	i	nt	nt	nt	i	nt	nt
CCOC(=O)c1ccc(N2CCCCC2)c(NS(=O)(=O)c2ccc(C)cc2)c1	i	i	i	i	i	59	46	67
COc1ccc(C(=O)c2sc(Nc3ccccc3)nc2C)cc1	i	nt	nt	i	i	i	nt	nt
Cn1ccnc1C1CCCCN1Cc1nc(-c2ccc(Cl)cc2)no1 (stereo not given)	i	i	i	i	i	i	nt	nt
O=C(COc1ccccc1)N/N=C/c1cc2c(cc1[N+](=O)[O-])OCO2	i	i	i	i	i	i	nt	nt
CC(=O)c1c(C)[nH]c(C(=O)CN2CCN(S(=O)(=O)c3ccccc3[N+](=O)[O-])CC2)c1C	nt	nt	nt	nt	nt	i	nt	nt
Cc1nc(N/N=C/c2ccc(O)cc2)c2cnn(-c3ccccc3)c2n1	i	i	i	?	i	59.4	i	nt
O=C(CCl)N1CCN(S(=O)(=O)Cc2ccccc2)CC1	nt	i	nt	nt	nt	70.7	i	nt
CC(C)c1ccc2c(c1)C(N1CCNCC1)Cc1ccc(F)cc1S2 (stereo not given)	nt	116.3	102.5	i	i	61.8	i	nt
O=C(CSc1nnnn1-c1cccc(Cl)c1)Nc1ccc2c(c1)CCC2	i	i	i	i	i	71.2	i	59.9
COc1ccc(/C=N\NC(=O)c2ccccc2Cl)cc1COc1c(F)c(F)c(F)c(F)c1F	i	i	i	i	i	56	i	nt
O=C(NNC(=O)C1CCN(S(=O)(=O)c2ccccc2)CC1)c1ccccc1O	i	i	i	i	i	i	nt	nt
CCOc1ccccc1NC(=O)c1ccc2c(c1)C(=O)N(CC)C2=O	i	i	i	i	i	i	nt	nt
COc1ccc2c(-c3ccc(SC)cc3)c(-c3ccc(S(C)(=O)=O)cc3)sc2c1	nt	i	i	nt	nt	i	nt	nt
COc1ccc(C2c3ccc4ccccc4c3Oc3ncn(CCCO)c(=N)c32)cc1 (stereo not given)	i	i	i	i	i	92.6	i	nt
SMILES	T cruzi repl	Beta cell apopt	CSC inhib	SKKanGAS inh	Calb FLC	Mdm2 MdmX PPI	Mdm2 MdmX conf	FLuc counter
COc1ccc(C(=O)/C=C2/C(=O)Nc3ccccc32)c(OC)c1	i	i	75	i	i	86	i	nt
CCN(CC)CCCN(C(=O)c1ccccc1F)c1nc(-c2ccc(OC)cc2)cs1	i	i	i	i	i	50	42	69
Cc1ccc(NC(=S)N(C)C(c2ccccc2)c2ccccc2)cc1C	i	i	i	i	i	59.0	i	nt
O=C(Nc1nccs1)c1ccc(Br)s1	i	i	i	i	i	i	nt	nt
Cc1ccc(Nc2nc(N)nc(CSc3nnc(-c4ccncc4)o3)n2)cc1	i	i	i	i	nt	67.2	i	nt
COc1ccccc1C(=O)Nc1ccccc1SC(=O)c1ccccc1OC	i	i	i	i	i	63	i	90
Cc1cc(NC(=O)c2ccc(Cn3nc(C)c(Br)c3C)o2)no1	i	nt	i	i	i	i	nt	nt
CN(C)c1ccc(NC(=O)/C=C/c2c(Cl)cccc2Cl)cc1	i	i	nt	i	i	64.2	69.1	50.3
O=C(NC1C2CC3CC(C2)CC1C3)C1CC1 (stereo not given)	i	nt	i	i	i	i	nt	nt
CSc1nc(N)n2nc(-c3ccc(Cl)cc3)cc2n1	i	i	i	i	i	i	nt	nt
COC(=O)CCN1CCC(c2cc(-c3cccc(C(F)(F)F)c3)n[nH]2)CC1	i	i	i	i	i	i	nt	nt
O=C(O)CCCC(=O)N1CCc2cc(S(=O)(=O)NCc3ccc(F)cc3)ccc21	i	i	i	i	i	i	nt	nt
CC1(c2nnc(-c3ccncc3)o2)CC(c2ccc([N+](=O)[O-])cc2)=NO1 (stereo not given)	i	nt	nt	i	i	i	nt	nt
C/C(=N\NC(=O)c1cc2ccccc2cc1O)c1ccccn1	i	98.7	i	101.9	99.9	52.8	54.1	i
COc1cccc(NS(=O)(=O)NC(=O)c2cn(C)c3ccccc23)c1	i	i	i	i	i	i	nt	nt
O=[N+]([O-])CC(c1ccc(F)cc1)c1c[nH]c2ccccc12 (stereo not given)	i	i	i	i	i	62.8	65.8	41.7
CCOC(=O)Oc1c(OC)cc(C(=O)O[C@@H]2C[C@@H]3CN4CCc5c([nH]c6cc(OC)ccc56)[C@H]4C[C@@H]3[C@H](C(=O)OC)[C@H]2OC)cc1OC	nt	i	i	nt	nt	88	58	49
CC(C)c1ccc(C2C3=C(COC3=O)Nc3cc4c(cc32)OCO4)cc1 (stereo not given)	i	i	i	i	i	76	62	94
C[C@]12c3[nH]c4ccccc4c3CCN1C(=O)C(CC(=O)NCCc1ccccn1)C[C@@H]2C(=O)N1CCOCC1 (stereo not given in full)	nt	i	i	nt	nt	i	nt	nt
CCc1ccc(CC2S/C(=C(\C#N)C(C)=O)NC2=O)cc1 (stereo not given)	i	nt	i	i	i	61.1	74.1	70.3
COc1ccc(NC(=O)CSc2nc(C3CC3)nc3ccccc23)cc1	i	i	nt	i	i	59.7	i	nt
CCOc1ccc(CNC(=O)C2CCN(c3nnc(C)c4c(C)n(-c5ccc(C)cc5)nc34)CC2)cc1	i	i	i	i	i	86.9	40.2	39.8

From PubChem
